Reference: ChEMBL document CHEMBL4425092, “ent-Labdane Diterpenoids from the Aerial Parts of Eupatorium obtusissmum” (2016)

Experiments:
Type in all cases: functional
HeLa = assay: Antiproliferative activity against human HeLa cells after 48 hrs by sulforhodamine B assay
Method in brief: (§1)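 Cells seeded at 2500 per well and treated from day 1 after plating for 48 h, in triplicate, at dilutions over 0.001–100 μM. Stocks were made in DMSO at 400× the top final concentration, and vehicle controls received 0.25% v/v DMSO. Cells were fixed with ice-cold TCA for 60 min at 4 °C, then stained with SRB. OD was read at 530 nm, corrected for medium-only background, and GI50 was calculated by NCI formulas.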

A549 = assay: Antiproliferative activity against human A549 cells after 48 hrs by sulforhodamine B assay; conditions: A549, 48 h; method in brief: as §1
SW1573 = assay: Antiproliferative activity against human SW1573 cells after 48 hrs by sulforhodamine B assay; conditions: SW1573, 48 h
Method in brief: (§2)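 Plating was at 5000 cells per well, with 48 h drug exposure starting on day 1, in triplicate, at dilutions spanning 0.001–100 μM. DMSO stocks were 400× the top final concentration, and vehicle controls received 0.25% v/v DMSO. Cells were fixed with cold TCA for 60 min at 4 °C, and growth was measured by SRB. Absorbance at 530 nm was corrected for medium-only blank wells, and GI50 was derived by NCI formulas.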

HBL-100 = assay: Antiproliferative activity against human HBL100 cells after 48 hrs by sulforhodamine B assay; conditions: HBL-100, 48 h; method in brief: as §1
T47D = assay: Antiproliferative activity against human T47D cells after 48 hrs by sulforhodamine B assay; method in brief: as §2
WiDr = assay: Antiproliferative activity against human WiDr cells after 48 hrs by sulforhodamine B assay; method in brief: as §2

Structure (SMILES) | GI50 (HeLa) [µM] | GI50 (A549) [µM] | GI50 (SW1573) [µM] | GI50 (T47D) [µM] | GI50 (HBL-100) [µM] | GI50 (WiDr) [µM]
CC1=CC(=O)O[C@@H]1C[C@@H]1[C@@H](C)C(=O)C[C@@H]2C(C)(C)[C@H](O)CC[C@@]12C | > 100 | > 100 | > 100 | > 100 | > 100 | > 100
CC1=CC(=O)O[C@H]1C[C@@H]1[C@@H](C)C(=O)C[C@@H]2C(C)(C)[C@@H](O)CC[C@@]12C | > 100 | > 100 | > 100 | > 100 | > 100 | > 100
C=C1CC[C@@H]2C(C)(C)[C@H](O)CC[C@@]2(C)[C@@H]1C[C@H]1OC(=O)C=C1C | 62 | 59 | > 100 | > 100 | > 100 | > 100
CC1=CC(=O)O[C@@H]1C[C@@H]1[C@@H](C)C(=O)C[C@@H]2C(C)(C)[C@@H](O)CC[C@@]12C | > 100 | > 100 | > 100 | > 100 | > 100 | > 100

Further lines, with some results ahead:

GI50 (HeLa) [µM] | GI50 (A549) [µM] | GI50 (SW1573) [µM] | GI50 (T47D) [µM] | Structure (SMILES) | GI50 (HBL-100) [µM] | GI50 (WiDr) [µM]
62 | 44 | > 100 | > 100 | C=C1CC[C@@H]2C(C)(C)[C@@H](O)CC[C@@]2(C)[C@@H]1C[C@H]1OC(=O)C=C1C | > 100 | > 100
19 | 23 | 57 | 24 | C=C1[C@@H](OC(C)=O)C[C@@H]2C(C)(C)[C@@H](O)CC[C@@]2(C)[C@@H]1C[C@H]1OC(=O)C=C1C | 35 | 32
3 | 0.7 | 15 | 22 | COc1cc([C@@H]2c3cc4c(cc3[C@@H](O[C@@H]3O[C@@H]5CO[C@@H](C)O[C@H]5[C@H](O)[C@H]3O)[C@H]3COC(=O)[C@H]23)OCO4)cc(OC)c1O [ETOPOSIDE] | 2.3 | 23
